{"source": "ChEMBL document CHEMBL1157404", "about": "“Linear and cyclic peptides from the entomopathogenic bacterium Xenorhabdus nematophilus” (J Nat Prod, 2008)", "key": {"Mammaliicoccus lentus [1]": {"system": "Mammaliicoccus lentus", "assay": "Antibacterial activity against Staphylococcus lentus DSM 6672", "assay_type": "functional"}, "Xanthomonas campestris [2]": {"system": "Xanthomonas campestris", "assay": "Antibacterial activity against Xanthomonas campestris DSM 2405", "assay_type": "functional"}, "Pseudomonas syringae [3]": {"system": "Pseudomonas syringae", "assay": "Antibacterial activity against Pseudomonas syringae var.aptata DSM 50252", "assay_type": "functional"}, "Artemia salina": {"system": "Artemia salina", "assay": "Toxicity against Artemia salina assessed as number of immotile nauplii per well after 24 hrs", "assay_type": "organism-based", "procedure,_shortened": "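Compounds were serially diluted 2-fold over 50 to 0.781 µg/well in microplate wells, and the wells were dried before the brine shrimp nauplii were exposed.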"}, "Bacillus subtilis [4]": {"system": "Bacillus subtilis", "assay": "Antibacterial activity against Bacillus subtilis DSM 347", "assay_type": "functional"}, "Xanthomonas campestris [5]": {"system": "Xanthomonas campestris", "assay": "Antibacterial activity against Xanthomonas campestris DSM 2405 at 40 ug/mL", "assay_type": "functional, organism-based"}, "Nakaseomyces glabratus": {"system": "Nakaseomyces glabratus", "assay": "Antifungal activity against Candida glabrata DSM 6425 at 40 ug/mL", "assay_type": "functional, organism-based"}, "Erwinia amylovora [6]": {"system": "Erwinia amylovora", "assay": "Antibacterial activity against Erwinia amylovora at 40 ug/mL", "assay_type": "functional, organism-based"}, "Bacillus subtilis [7]": {"system": "Bacillus subtilis", "assay": "Antibacterial activity against Bacillus subtilis DSM 347 at 40 ug/mL", "assay_type": "functional, organism-based"}, "Mammaliicoccus lentus [8]": {"system": "Mammaliicoccus lentus", "assay": "Antibacterial activity against Staphylococcus lentus DSM 6672 at 40 ug/mL", "assay_type": "functional, organism-based"}, "Ralstonia solanacearum [9]": {"system": "Ralstonia solanacearum", "assay": "Antibacterial activity against Ralstonia solanacearum DSM 9544 at 40 ug/mL", "assay_type": "functional, organism-based"}, "Pseudomonas fluorescens [10]": {"system": "Pseudomonas fluorescens", "assay": "Antibacterial activity against Pseudomonas fluorescens NCIMB 10586 at 40 ug/mL", "assay_type": "functional, organism-based"}, "Pseudomonas syringae [11]": {"system": "Pseudomonas syringae", "assay": "Antibacterial activity against Pseudomonas syringae var.aptata DSM 50252 at 40 ug/mL", "assay_type": "functional, organism-based"}, "Escherichia coli": {"system": "Escherichia coli", "assay": "Antibacterial activity against Escherichia coli K12 DSM 489 at 40 ug/mL", "assay_type": "functional, organism-based"}, "Ralstonia solanacearum [12]": {"system": "Ralstonia solanacearum", "assay": "Antibacterial activity against Ralstonia solanacearum DSM 9544", "assay_type": "functional"}, "Erwinia amylovora [13]": {"system": "Erwinia amylovora", "assay": "Antibacterial activity against Erwinia amylovora", "assay_type": "functional"}, "Galleria mellonella": {"system": "Galleria mellonella", "assay": "Insecticidal activity against Galleria mellonella after 6 days", "assay_type": "functional, organism-based", "procedure,_shortened": "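Oral toxicity test on greater wax moth larvae. Compounds were dissolved at 1 mg/mL in 50% aqueous EtOH. Larvae were held at 35 °C for 6 days, then mortality and ability to spin silk were recorded. Four replicates were run, with two for one compound.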"}, "Pseudomonas fluorescens [14]": {"system": "Pseudomonas fluorescens", "assay": "Antibacterial activity against Pseudomonas fluorescens NCIMB 10586", "assay_type": "functional"}}, "note": "Calls of active or inactive are those of the source. The rule behind the calls is not given here. Bridge positions count the residues as written; N and C are the ends. Square brackets hold non-standard residues; d marks the D form. Peptide text beside a SMILES is read from it. * marks the point of attachment. NMeF = CN[C@@H](Cc1ccccc1)C(=O)O; NMeL = CN[C@@H](CC(C)C)C(=O)O; NHPhenethyl = c1ccc(CCN*)cc1; PhAc = O=C(Cc1ccccc1)*; βAla = NCCC(=O)O", "data": [{"smiles": "CC(C)CC(NC(=O)[C@@H](O)[C@@H](O)C1CCCN1)C1Cc2cccc(O)c2C(=O)O1", "note": "(stereo partly specified)", "values": [{"measurement": "Activity", "setting": "Mammaliicoccus lentus [1]", "result": 70, "unit": "%"}, {"measurement": "MIC", "setting": "Xanthomonas campestris [2]", "result": 40, "unit": "µg/mL"}, {"measurement": "MIC", "setting": "Pseudomonas syringae [3]", "result": 40, "unit": "µg/mL"}, {"measurement": "IC50", "setting": "Artemia salina", "result": 9, "unit": "µg/mL"}, {"measurement": "MIC", "setting": "Bacillus subtilis [4]", "result": 20, "unit": "µg/mL"}]}, {"smiles": "CN[C@@H](CC(C)C)C(=O)N(C)[C@@H](Cc1ccccc1)C(=O)NCCc1ccccc1", "note": "[XENORTIDE A] (H-[NMeL]-[NMeF]-NHPhenethyl)", "values": [{"measurement": "Activity", "setting": "Xanthomonas campestris [5]", "result": "inactive"}, {"measurement": "Activity", "setting": "Nakaseomyces glabratus", "result": "inactive"}, {"measurement": "Activity", "setting": "Erwinia amylovora [6]", "result": "inactive"}, {"measurement": "IC50", "setting": "Artemia salina", "result": 200, "unit": "µg/mL"}, {"measurement": "Activity", "setting": "Bacillus subtilis [7]", "result": "inactive"}, {"measurement": "Activity", "setting": "Mammaliicoccus lentus [8]", "result": "inactive"}, {"measurement": "Activity", "setting": "Ralstonia solanacearum [9]", "result": "inactive"}, {"measurement": "Activity", "setting": "Pseudomonas fluorescens [10]", "result": "inactive"}, {"measurement": "Activity", "setting": "Pseudomonas syringae [11]", "result": "inactive"}, {"measurement": "Activity", "setting": "Escherichia coli", "result": "inactive"}]}, {"smiles": "CN[C@@H](CC(C)C)C(=O)N(C)[C@@H](Cc1ccccc1)C(=O)NCCc1c[nH]c2ccccc12", "note": "[XENORTIDE B]", "values": [{"measurement": "Activity", "setting": "Xanthomonas campestris [5]", "result": "inactive"}, {"measurement": "Activity", "setting": "Nakaseomyces glabratus", "result": "inactive"}, {"measurement": "Activity", "setting": "Erwinia amylovora [6]", "result": "inactive"}, {"measurement": "IC50", "setting": "Artemia salina", "result": 200, "unit": "µg/mL"}, {"measurement": "Activity", "setting": "Bacillus subtilis [7]", "result": "inactive"}, {"measurement": "Activity", "setting": "Mammaliicoccus lentus [8]", "result": "inactive"}, {"measurement": "Activity", "setting": "Ralstonia solanacearum [9]", "result": "inactive"}, {"measurement": "Activity", "setting": "Pseudomonas fluorescens [10]", "result": "inactive"}, {"measurement": "Activity", "setting": "Pseudomonas syringae [11]", "result": "inactive"}, {"measurement": "Activity", "setting": "Escherichia coli", "result": "inactive"}]}, {"smiles": "C[C@H]1OC(=O)CCNC(=O)[C@H](Cc2c[nH]c3ccccc23)NC(=O)[C@H](Cc2c[nH]c3ccccc23)NC(=O)[C@H]1NC(=O)Cc1ccccc1", "note": "[XENEAMATIDE] (PhAc-TWW[βAla]; ester 1-C)", "values": [{"measurement": "MIC", "setting": "Pseudomonas syringae [3]", "result": 10, "unit": "µg/mL"}, {"measurement": "MIC", "setting": "Ralstonia solanacearum [12]", "result": 10, "unit": "µg/mL"}, {"measurement": "MIC", "setting": "Bacillus subtilis [4]", "result": 10, "unit": "µg/mL"}, {"measurement": "MIC", "setting": "Erwinia amylovora [13]", "result": 10, "unit": "µg/mL"}, {"measurement": "Activity", "setting": "Galleria mellonella", "result": "Active"}, {"measurement": "MIC", "setting": "Pseudomonas fluorescens [14]", "result": 10, "unit": "µg/mL"}]}, {"smiles": "CC[C@H](C)C(=O)C(=O)NCCc1c[nH]c2ccccc12", "note": "[NEMATOPHIN]", "values": [{"measurement": "Activity", "setting": "Xanthomonas campestris [5]", "result": "inactive"}, {"measurement": "Activity", "setting": "Nakaseomyces glabratus", "result": "inactive"}, {"measurement": "Activity", "setting": "Erwinia amylovora [6]", "result": "inactive"}, {"measurement": "IC50", "setting": "Artemia salina", "result": 50, "unit": "µg/mL"}, {"measurement": "Activity", "setting": "Bacillus subtilis [7]", "result": "inactive"}, {"measurement": "Activity", "setting": "Mammaliicoccus lentus [8]", "result": "inactive"}, {"measurement": "Activity", "setting": "Ralstonia solanacearum [9]", "result": "inactive"}, {"measurement": "Activity", "setting": "Pseudomonas fluorescens [10]", "result": "inactive"}, {"measurement": "Activity", "setting": "Pseudomonas syringae [11]", "result": "inactive"}, {"measurement": "Activity", "setting": "Escherichia coli", "result": "inactive"}]}]}
